Measured values published in ChEMBL document CHEMBL4130629 (J Med Chem, 2018).
In brackets after ≈: the same amount, converted by molar mass.

Key:
[1] = Oral bioavailability in Sprague-Dawley rat at 5 mg/kg; type: ADME, organism-based; conditions: in vivo
Method in brief: (§1)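 Male Sprague-Dawley rats (300−350 g) with jugular vein and/or bile duct cannulas, n = 3 per route; dosed as a solution in PEG-400/ethanol (90/10). The iv dose was 1 mg/kg given as a 0.5 min bolus, with jugular blood sampled from 2 to 1440 min. The po dose was 5 mg/kg after an overnight fast, sampled from 15 to 1440 min. Plasma was taken from EDTA blood.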

[2] = Half life in human liver microsomes; type: ADME, microsome
[3] = Clearance in Sprague-Dawley rat at 1 mg/kg, iv; type: ADME, organism-based; conditions: in vivo
MT2 = test: Cytotoxicity against human MT2 cells assessed as decrease in cell viability after 3 days […]; type: functional; conditions: MT2, 72 h
[4] = Metabolic stability in human liver microsomes assessed as parent compound remaining after 10 mins; type: ADME, microsome; conditions: read-out: Stability
Method in brief: (§2)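 Compound at 3 μM was incubated with human or rat liver microsomes, and the percentage of parent compound remaining was measured after 10 min.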

[5] = Permeability in human Caco2 cells; type: ADME, cell-based; conditions: Caco-2, read-out: permeability
[6] = Volume of distribution at steady state in Sprague-Dawley rat at 1 mg/kg, iv; type: ADME, organism-based; conditions: in vivo, read-out: Vdss; method in brief: as §1
[7] = Metabolic stability in rat liver microsomes assessed as parent compound remaining after 10 mins; type: ADME, microsome; conditions: read-out: Stability; method in brief: as §2
[8] = Half life in Sprague-Dawley rat at 1 mg/kg, iv; type: ADME, organism-based; conditions: in vivo
[9] = tested on: Human immunodeficiency virus 1; test: Antiviral activity against ENV pseudotyped CCR5-tropic HIV1 […] infected in human HeLa67 cells after 3 days by luciferase reporter gene assay; type: functional, organism-based; conditions: Human immunodeficiency virus 1, HeLa67, 72 h
Method in brief: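 Single-cycle infection with env-deleted, luciferase-reporter HIV-1 pseudotyped with the JRFL (CCR5) envelope, supplied by transfection; viral titers normalized by luminescence without compound. HeLa 67 cells were infected in the presence of compounds given as 3-fold serial dilutions made from 30 mM DMSO stocks.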

[10] = AUC in Sprague-Dawley rat at 5 mg/kg, po after 24 hrs; type: ADME, organism-based; set-up: time < 24 hr, dose 5 mg/kg, route oral; conditions: in vivo; method in brief: as §1
[11] = Half life in rat liver microsomes; type: ADME, microsome
[12] = Aqueous solubility of the compound; type: physicochemical; conditions: buffer

| Compound | bioavailability [1] [%] | half-life [2] [h] | clearance [3] [mL/min/kg] | CC50 (MT2) [nM] | remaining at 10 min [4] [%] | Papp [5] [×10⁻⁶ cm/s] | Vd [6] [L/kg] | remaining at 10 min [7] [%] | half-life [8] [h] | EC50 [9] [nM] | AUC at 24 h [10] [µM·h] | half-life [11] [h] | solubility [12] [µg/mL] |
| --- | --- | --- | --- | --- | --- | --- | --- | --- | --- | --- | --- | --- | --- |
| COc1cnc(-c2cncc(=O)[nH]2)c2[nH]cc(C(=O)C(=O)N3CCN(C(=O)c4ccccc4)CC3)c12 | 0.43 | > 1.67 | 5.6 | > 300000 | 100 | 6.6 | 0.18 | 100 | 0.8 | 0.21 | 0.13 | – | – |
| COc1cnc(-c2cncnc2)c2[nH]cc(C(=O)C(=O)N3CCN(C(=O)c4ccccc4)CC3)c12 | – | > 1.67 | – | > 300000 | – | 1.5 to 4.9 | – | – | – | 0.51 | – | > 1.67 | – |
| COc1cnc(-c2cnccn2)c2[nH]cc(C(=O)C(=O)N3CCN(C(=O)c4ccccn4)[C@H](C)C3)c12 | 61 | – | 8.8 | > 300000 | 95 | 12.5 | 1.1 | 80 | 2.4 | 0.4 | 7.8 | – | – |
| COc1cnc(-n2ccc(CO)n2)c2[nH]cc(C(=O)C(=O)N3CCN(C(=O)c4ccccc4)[C@H](C)C3)c12 | 19 | – | – | > 300000 | 81 | – | 1.1 | 90 | 2.9 | 0.14 | 1.99 | – | – |
| COc1cnc(-n2cnc(N3CCOCC3)n2)c2[nH]cc(C(=O)C(=O)N3CCN(C(=O)c4ccccc4)CC3)c12 | 52 | – | 6.1 | 203000 | 64 | 5.8 | 0.26 | 89 | 1.5 | 0.07 | 13 | – | – |
| COc1cnc(-n2ccc(N)n2)c2[nH]cc(C(=O)C(=O)N3CCN(C(=O)c4ccccc4)CC3)c12 | 0.8 | – | 57 | > 150000 | 98 | < 1.5 | 0.4 | 99 | 0.5 | 0.04 | 0.03 | – | – |
| COc1cnc(-n2cccn2)c2[nH]cc(C(=O)C(=O)N3CCN(C(=O)c4ccccc4)CC3)c12 | 77.1 | > 1.67 | 5.6 | 288000 | – | < 1.5 | 0.48 | – | 1.8 | 0.58 | 25.6 | > 1.67 | – |
| COCc1ncn(-c2ncc(OC)c3c(C(=O)C(=O)N4CCN(C(=O)c5ccccc5)[C@H](C)C4)c[nH]c23)n1 | – | 1.67 | – | > 300000 | – | 2.2 | – | – | – | 0.09 | – | 1.67 | – |
| CCc1ncn(-c2ncc(OC)c3c(C(=O)C(=O)N4CCN(C(=O)c5ccccc5)[C@H](C)C4)c[nH]c23)n1 | 88.4 | – | – | 281000 | 84 | 31.5 | 0.2 | 90 | 3 | 0.08 | 82 | – | – |
| COc1cnc(-n2ccc(C)n2)c2[nH]cc(C(=O)C(=O)N3CCN(C(=O)c4ccccc4)CC3)c12 | 43.7 | – | – | 130000 to 154000 | 80 | 26 | 0.23 | 100 | 0.9 | 0.05 | 15.7 | – | 17 (≈ 36 µM) |
| CCc1ncn(-c2ncc(OC)c3c(C(=O)C(=O)N4CCN(C(=O)c5ccccc5)CC4)c[nH]c23)n1 | 86 | – | 0.7 | 90000 | 100 | 26.1 | 0.12 | 94 | 3.3 | 0.05 | 254 | – | – |
| COc1cnc(-n2ncnc2C)c2[nH]cc(C(=O)C(=O)N3CCN(C(=O)c4ccccc4)CC3)c12 | – | – | – | > 300000 | 99 | 9.6 | – | 95 | – | 4.07 | – | – | – |
| COc1cnc(-n2ccnn2)c2[nH]cc(C(=O)C(=O)N3CCN(C(=O)c4ccccc4)[C@H](C)C3)c12 | 59 | – | 12 | > 150000 | 83 | 14.3 | 0.49 | 78 | 0.7 | 0.08 | 8.6 | – | – |
| COc1cnc(-n2cc(F)cn2)c2[nH]cc(C(=O)C(=O)N3CCN(C(=O)c4ccccc4)CC3)c12 | – | – | – | 75000 | 77 | 19.5 | – | 83 | – | 0.03 | – | – | – |
| COc1cnc(-n2ccnn2)c2[nH]cc(C(=O)C(=O)N3CCN(C(=O)c4ccccc4)CC3)c12 | 59 | – | – | 225000 | 83 | 7.8 | 0.23 | 82 | 1.6 | 0.07 | 43.5 | – | – |
| COc1cnc(-n2cnc(C)n2)c2[nH]cc(C(=O)C(=O)N3CCN(C(=O)c4ccccc4)[C@H](C)C3)c12 | 104 | – | – | > 300000 | 94 | 12.8 | 0.34 | 98 | 3 | 0.18 | 88 | – | – |
| COc1cnc(-n2ccc(C)n2)c2[nH]cc(C(=O)C(=O)N3CCN(C(=O)c4ccccc4)[C@H](C)C3)c12 | 72.8 | – | – | 142000 | 72 | 20 | 0.47 | 78 | 0.56 | 0.16 | 13.2 | – | 69 (≈ 142 µM) |
| O=C(C(=O)N1CCN(C(=O)c2ccccc2)CC1)c1c[nH]c2ccccc12 | – | > 1.67 | – | – | – | > 10 | – | – | – | – | – | > 1.67 | – |
| COc1cnc(-n2ccc(CN(C)C)n2)c2[nH]cc(C(=O)C(=O)N3CCN(C(=O)c4ccccc4)CC3)c12 | – | – | – | > 150000 | 100 | 1.5 to 4.1 | – | 100 | – | 0.27 | – | – | – |
| COc1cnc(-n2cc(C)nn2)c2[nH]cc(C(=O)C(=O)N3CCN(C(=O)c4ccccc4)[C@H](C)C3)c12 | 65.5 | – | 4.3 | 124000 | 74 | 22.4 | 0.29 | 76 | 1.4 | 0.13 | 34.8 | – | – |
| COCc1ncn(-c2ncc(OC)c3c(C(=O)C(=O)N4CCN(C(=O)c5ccccc5)CC4)c[nH]c23)n1 | – | – | – | > 300000 | 97 | < 1.5 | – | 95 | – | 0.09 | – | – | – |
| CCNC(=O)c1ncn(-c2ncc(OC)c3c(C(=O)C(=O)N4CCN(C(=O)c5ccccc5)CC4)c[nH]c23)n1 | – | – | – | > 300000 | 97 | < 1.5 | – | 100 | – | 0.14 | – | – | 58 (≈ 109 µM) |
| COc1cnc(-c2cnccn2)c2[nH]cc(C(=O)C(=O)N3CCN(C(=O)c4ccccn4)CC3)c12 | 85 | > 1.67 | – | > 300000 | 100 | – | 1.9 | 27 | 4 | 0.11 | 14.6 | – | – |
